According to ChEMBL document CHEMBL1144465, “Role of acidic pH in the susceptibility of intraphagocytic methicillin-resistant Staphylococcus aureus strains to meropenem and cloxacillin” (Antimicrob Agents Chemother, 2007):
Values after ≈ are worked out from the molar mass of the structure shown. Active and inactive are the calls of the source. The rule behind the calls is not given here.

What was measured:
[1] = tested on: Staphylococcus aureus; assay: Antimicrobial activity against methicillin-susceptible Staphylococcus aureus ATCC 25923 after phagocytosis by human THP1 macrophages assessed as reduction in bacterial count at pH 7.4 after 24 hrs; format: functional, organism-based; conditions: ATCC 25923, THP-1, 24 h
[2] = tested on: Staphylococcus aureus; assay: Antimicrobial activity against methicillin-resistant Staphylococcus aureus ATCC 33591 after phagocytosis by human THP1 macrophages assessed as reduction in bacterial count after 24 hrs; conditions: ATCC 33591, THP-1, 24 h
[3] = tested on: Staphylococcus aureus; assay: Antimicrobial activity against methicillin-resistant Staphylococcus aureus […] after phagocytosis by human THP1 macrophages assessed as reduction in bacterial count at pH 7.4 after 24 hrs; format: functional, organism-based; conditions: THP-1, 24 h
[4] = tested on: Staphylococcus aureus; assay: Reversal bacterial susceptibility against methicillin-resistant Staphylococcus aureus ATCC 33591 after phagocytosis by human THP1 macrophages assessed as bacterial count in presence of 10 mM ammonium chloride after 24 hrs; format: functional, organism-based
Procedure, shortened: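 Infected THP-1 macrophages (MRSA ATCC 33591) given 10 mM ammonium chloride after phagocytosis together with meropenem 50 mg/liter or cloxacillin 8 mg/liter (total drug), incubated 24 h; controls with gentamicin 0.5× MIC; CFU counted; means of three independent determinations.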

[5] = tested on: Staphylococcus aureus; assay: Antibacterial activity against methicillin-resistant Staphylococcus aureus 459 at pH 5.5; format: functional
Procedure, shortened: (§1)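 MRSA clinical isolate 459 (penicillinase-negative, mecA-positive) grown in Mueller-Hinton broth with 2% NaCl; MIC determined in broth adjusted to pH 5.5 or 7.4, inoculum 10^6 CFU/ml of exponential-phase bacteria, 24-h incubation.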

[6] = tested on: Staphylococcus aureus; assay: Antimicrobial activity against methicillin-susceptible Staphylococcus aureus ATCC 25923 after phagocytosis by human THP1 macrophages assessed as reduction in bacterial count at pH 5.5 after 24 hrs; format: functional, organism-based; conditions: ATCC 25923, THP-1, 24 h
[7] = tested on: Staphylococcus aureus; assay: Antimicrobial activity against methicillin-susceptible Staphylococcus aureus ATCC 25923 after phagocytosis by human THP1 macrophages assessed as reduction in bacterial count after 24 hrs; format: functional, organism-based; conditions: ATCC 25923, THP-1, 24 h
Procedure, shortened: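 THP-1 human macrophage-like cells allowed to phagocytose S. aureus for 1 h, then exposed 24 h to a wide range of extracellular total-drug concentrations; controls given gentamicin at 0.5× MIC. Response is log10 CFU change from original inoculum; Hill equation fitted by nonlinear regression for EC50, Emax and static concentration; means of three independent determinations.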

[8] = tested on: Staphylococcus aureus; assay: Antimicrobial activity against Staphylococcus aureus assessed as reduction in bacterial count at pH 5.5 after 24 hrs
[9] = tested on: Staphylococcus aureus; assay: Antibacterial activity against methicillin-resistant Staphylococcus aureus 459 at pH 7.4; format: functional; procedure, shortened: as §1
[10] = tested on: Staphylococcus aureus; assay: Induction of mecA/16S rRNA ratio in methicillin-resistant Staphylococcus aureus ATCC 33591 at 0.5 times MIC at pH 5.5 after 5 hrs; format: functional
[11] = tested on: Staphylococcus aureus; assay: Induction of mecA/16S rRNA ratio in methicillin-resistant Staphylococcus aureus ATCC 33591 at 0.5 times MIC at pH 7.4 after 5 hrs; format: functional

## Cc1onc(-c2ccccc2Cl)c1C(=O)N[C@@H]1C(=O)N2[C@@H]1SC(C)(C)[C@@H]2C(=O)O [CLOXACILLIN]
[1]
  EC50: 0.35 µg/mL (≈ 0.803 µM)
[2]
  EC50: 0.23 µg/mL (≈ 0.528 µM)
[3]
  EC50: 16.9 µg/mL (≈ 38.8 µM)
[4]
  Activity: inactive
[5]
  MIC: 0.03 µg/mL (≈ 0.0688 µM)
[6]
  EC50: 0.22 µg/mL (≈ 0.505 µM)
[7]
  EC50: 0.27 µg/mL (≈ 0.619 µM)
[8]
  EC50: 0.07 µg/mL (≈ 0.161 µM)
[9]
  MIC: 0.125 µg/mL (≈ 0.287 µM)

## C[C@@H](O)[C@H]1C(=O)N2C(C(=O)O)=C(S[C@@H]3CN[C@H](C(=O)Nc4cccc(C(=O)O)c4)C3)[C@H](C)[C@H]12 [ERTAPENEM]
[10]
  Ratio: 0.67
[11]
  Ratio: 0.79

## C[C@@H](O)[C@H]1C(=O)N2C(C(=O)O)=C(S[C@@H]3CN[C@H](C(=O)N(C)C)C3)[C@H](C)[C@H]12 [MEROPENEM]
[1]
  EC50: 0.29 µg/mL (≈ 0.756 µM)
[2]
  EC50: 0.16 µg/mL (≈ 0.417 µM)
[4]
  Activity: inactive
[6]
  EC50: 0.2 µg/mL (≈ 0.522 µM)
[7]
  EC50: 0.14 µg/mL (≈ 0.365 µM)
[8]
  EC50: 0.33 µg/mL (≈ 0.861 µM)

## Cc1onc(-c2ccccc2)c1C(=O)N[C@@H]1C(=O)N2[C@@H]1SC(C)(C)[C@@H]2C(=O)O [OXACILLIN]
[5]
  MIC: 0.03 µg/mL (≈ 0.0747 µM)
[9]
  MIC: 1 µg/mL (≈ 2.49 µM)

## CC1(C)S[C@@H]2[C@H](NC(=O)Cc3ccccc3)C(=O)N2[C@H]1C(=O)O [PENICILLIN G]
[5]
  MIC: 0.03 µg/mL (≈ 0.0897 µM)
[9]
  MIC: 0.25 µg/mL (≈ 0.748 µM)
